From ChEMBL document CHEMBL1155311, “Synthesis and evaluation of N-[(1S,2S)-3-(4-chlorophenyl)-2-(3-cyanophenyl)-1-methylpropyl]-2-methyl-2-aminopropanamide as human cannabinoid-1 receptor (CB1R) inverse agonists” (Bioorg Med Chem Lett, 2009) come the findings set out here.

As usually defined, the IC50 is the point on the concentration scale where inhibition reaches its midpoint. By EC50 is commonly meant the concentration giving half of the maximal effect.

The species entered for one series is Homo sapiens. The series is described as follows: Selectivity ratio of IC50 of human recombinant CB2 receptor to IC50 of human recombinant CB1 receptor.
The target of series [1] is T1, Cannabinoid receptor 1 (Homo sapiens, UniProt P21554). Description: Displacement of [3H]CP-55940 from recombinant human CB1 receptor expressed in CHO cells. Type of series: cell-based. In general terms: In a radioligand displacement assay an active substance lowers the binding of a labelled ligand.
T1 sequence (P21554 whole entry): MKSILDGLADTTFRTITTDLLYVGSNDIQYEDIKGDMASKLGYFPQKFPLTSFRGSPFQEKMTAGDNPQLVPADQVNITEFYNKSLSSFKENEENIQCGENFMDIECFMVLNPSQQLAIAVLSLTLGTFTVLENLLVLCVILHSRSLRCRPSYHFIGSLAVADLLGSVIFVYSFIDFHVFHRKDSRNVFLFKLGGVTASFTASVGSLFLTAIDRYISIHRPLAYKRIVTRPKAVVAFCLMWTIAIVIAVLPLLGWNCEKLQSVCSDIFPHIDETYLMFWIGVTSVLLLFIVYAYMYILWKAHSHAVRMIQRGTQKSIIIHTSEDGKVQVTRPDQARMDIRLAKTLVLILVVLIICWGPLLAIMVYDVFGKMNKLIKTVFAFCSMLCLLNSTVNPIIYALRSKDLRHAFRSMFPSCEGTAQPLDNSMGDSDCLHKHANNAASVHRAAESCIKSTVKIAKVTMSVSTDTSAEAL
A further series deals with Cannabinoid receptor 2 (Homo sapiens, UniProt P34972). The series is described as follows: Displacement of [3H]CP-55940 from recombinant human CB2 receptor expressed in CHO cell. Type of series: cell-based.
Chain of Cannabinoid receptor 2 (P34972 whole entry): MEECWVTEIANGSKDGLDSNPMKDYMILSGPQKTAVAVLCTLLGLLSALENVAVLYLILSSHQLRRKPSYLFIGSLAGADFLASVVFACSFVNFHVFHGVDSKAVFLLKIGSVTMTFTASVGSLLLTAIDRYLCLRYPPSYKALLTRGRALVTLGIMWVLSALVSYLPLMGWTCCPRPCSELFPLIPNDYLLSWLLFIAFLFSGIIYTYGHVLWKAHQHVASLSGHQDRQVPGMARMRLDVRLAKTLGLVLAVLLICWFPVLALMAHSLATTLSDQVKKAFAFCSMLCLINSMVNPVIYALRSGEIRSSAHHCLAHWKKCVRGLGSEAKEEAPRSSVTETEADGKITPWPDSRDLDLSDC
The target in the next series is Cytochrome P450 3A4 (Homo sapiens, UniProt P08684). Description: Inhibition of CYP3A4. Type of series: ADME.
Chain of Cytochrome P450 3A4 (P08684 whole entry): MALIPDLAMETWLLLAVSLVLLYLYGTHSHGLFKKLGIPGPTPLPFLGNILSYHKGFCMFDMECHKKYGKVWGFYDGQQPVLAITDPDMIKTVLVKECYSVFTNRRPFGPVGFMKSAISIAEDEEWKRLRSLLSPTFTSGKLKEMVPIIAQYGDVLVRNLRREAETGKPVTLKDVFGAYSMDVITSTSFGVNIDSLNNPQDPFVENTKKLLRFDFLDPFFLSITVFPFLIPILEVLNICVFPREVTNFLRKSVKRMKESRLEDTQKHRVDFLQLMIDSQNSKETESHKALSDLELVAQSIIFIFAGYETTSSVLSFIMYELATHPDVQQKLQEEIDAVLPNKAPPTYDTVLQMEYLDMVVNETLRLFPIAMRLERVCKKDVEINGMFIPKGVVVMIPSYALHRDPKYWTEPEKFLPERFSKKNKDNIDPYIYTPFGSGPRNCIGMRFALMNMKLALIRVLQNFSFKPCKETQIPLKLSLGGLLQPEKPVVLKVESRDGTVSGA
Series [2] deals with T1, Cannabinoid receptor 1. The series is described as follows: Inverse agonist activity at human CB1 receptor assessed as forskolin-induced cAMP level by adenylyl cyclase activation flash plate assay. It is filed as functional. On the technique in general: Cyclic AMP is a second messenger, typically raised through Gs and lowered through Gi signalling.
Series [3] relates to Liver microsomes. Description: Metabolic stability in human liver microsomes assessed as glucuronide formation. It is filed as ADME, Microsome. The method, boiled down:
(§1)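 Rat or human liver microsomes (1 mg/mL protein) were incubated in 100 mM potassium phosphate, pH 7.4, with 10 mM MgCl2, alamethicin, 5 mM D-saccharic acid 1,4-lactone and 3 mM UDPGA. Incubation ran 90 min at 37 °C with shaking and was quenched with 2 volumes of cold acetonitrile. After centrifugation, glucuronide was detected in the supernatant by LC–MS/MS.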
In general terms: Microsomes from liver hold many membrane-bound enzymes, among them those of drug oxidation.

The test system of series [4] is Liver microsomes. The series is described as follows: Metabolic stability in rat liver microsomes assessed as glucuronide formation. Type of series: ADME, Microsome. The method, boiled down:
as §1

As for `Cc1cc(NC(C)(C)C(=O)N[C@@H](C)[C@@H](Cc2ccc(Cl)cc2)c2cccc(C#N)c2)n[nH]1`, the Ratio IC50 in the series listed under Homo sapiens is 20.

As to `C[C@H](NC(=O)C(C)(C)NCCCN(C)C)[C@@H](Cc1ccc(Cl)cc1)c1cccc(C#N)c1`, the IC50 came out at 2980 nM on Cannabinoid receptor 1 [1] and 25900 nM on Cannabinoid receptor 2. In addition, in the series filed under Homo sapiens, the Ratio IC50 came to 8.7.

For `Cc1cc(NC(C)(C)C(=O)N[C@@H](C)[C@@H](Cc2ccc(Cl)cc2)c2cccc(C#N)c2)[nH]n1`, the results for the IC50 on Cannabinoid receptor 1 [1] and on Cannabinoid receptor 2 were 301 nM and 6110 nM, respectively.

As for `Cc1ccnc(NC(C)(C)C(=O)N[C@@H](C)[C@@H](Cc2ccc(Cl)cc2)c2cccc(C#N)c2)c1`, the IC50 is 37.7 nM at Cannabinoid receptor 1 [1] and 547 nM at Cannabinoid receptor 2. The Ratio IC50 in the series filed under Homo sapiens was 15.

As for `C[C@H](NC(C)(C)C(=O)Nc1ccc(C(F)(F)F)cn1)[C@@H](Cc1ccc(Cl)cc1)c1cccc(C#N)c1`, the IC50 at Cannabinoid receptor 1 [1] is 132 nM; on Cannabinoid receptor 2, 1720 nM; against Cytochrome P450 3A4 it was over 35000 nM. Besides, the Ratio IC50 in the series listed under Homo sapiens stood at 13.

As to `C[C@H](NC(=O)C(C)(C)Nc1cc(C(F)(F)F)ccn1)[C@@H](Cc1ccc(Cl)cc1)c1cccc(C#N)c1`, the IC50 at Cannabinoid receptor 1 [1] turned out to be 1.6 nM; on Cannabinoid receptor 2, 353 nM. Further, the EC50 at Cannabinoid receptor 1 [2] is 0.9 nM. For the same compound, the Stability entry in the series on Liver microsomes [3] and in the series on Liver microsomes [4] was “Stable” each time. The Ratio IC50 in the series filed under Homo sapiens is 221.

Regarding `C[C@H](NC(=O)C(C)(C)Nc1cc2ccccc2cn1)[C@@H](Cc1ccc(Cl)cc1)c1cccc(C#N)c1`, the values for the IC50 at Cannabinoid receptor 1 [1] and on Cannabinoid receptor 2 were 10.1 nM and 117 nM, respectively. The 50% effective concentration (EC50) on Cannabinoid receptor 1 [2] came out at 1.9 nM. In addition, in the series listed under Homo sapiens, the Ratio IC50 came to 12.

As to `Cc1cc(NC(C)(C)C(=O)N[C@@H](C)[C@@H](Cc2ccc(Cl)cc2)c2cccc(C#N)c2)no1`, the IC50 came to 19.5 nM at Cannabinoid receptor 1 [1] and 5160 nM on Cannabinoid receptor 2. For the same compound, the Ratio IC50 in the series filed under Homo sapiens stood at 265.

For the compound `C[C@H](NC(=O)C(C)(C)Nc1ccncn1)[C@@H](Cc1ccc(Cl)cc1)c1cccc(C#N)c1`, the IC50 on Cannabinoid receptor 1 [1] stood at 49.2 nM; at Cannabinoid receptor 2, 14000 nM. The Stability entry with Liver microsomes [3] and in the series with Liver microsomes [4] was “Stable” each time. Further, the Ratio IC50 in the series filed under Homo sapiens stood at 286.

Consider `C[C@H](NC(=O)C(C)(C)Nc1nc2ccccc2n1C)[C@@H](Cc1ccc(Cl)cc1)c1cccc(C#N)c1`, for which the concentration for half-maximal inhibition (IC50) on Cannabinoid receptor 1 [1] was determined as 97 nM; on Cannabinoid receptor 2, 1410 nM. For the same compound, in the series listed under Homo sapiens, the Ratio IC50 is 15.

For the compound `Cc1cc(NC(C)(C)C(=O)N[C@@H](C)[C@@H](Cc2ccc(Cl)cc2)c2cccc(C#N)c2)on1`, the IC50 at Cannabinoid receptor 1 [1] stood at 46.1 nM; at Cannabinoid receptor 2, 3860 nM. Besides, in the series filed under Homo sapiens, the Ratio IC50 was 84.

With `C[C@H](NC(C)(C)C(=O)Nc1cc(-c2ccccc2)on1)[C@@H](Cc1ccc(Cl)cc1)c1cccc(C#N)c1`, the IC50 on Cannabinoid receptor 1 [1] was found to be 136 nM; on Cannabinoid receptor 2 it was 2310 nM. In addition, in the series filed under Homo sapiens, the Ratio IC50 turned out to be 17.

As for `C[C@H](NC(=O)C(C)(C)Nc1cc(-c2ccccc2)on1)[C@@H](Cc1ccc(Cl)cc1)c1cccc(C#N)c1`, the figures for the IC50 on Cannabinoid receptor 1 [1] and at Cannabinoid receptor 2 were 186 nM and 234 nM, respectively. Moreover, the Ratio IC50 in the series listed under Homo sapiens turned out to be 1.3.

On to `C[C@H](NC(=O)C(C)(C)Nc1ccccn1)[C@@H](Cc1ccc(Cl)cc1)c1cccc(C#N)c1`, for which the IC50 worked out at 49 nM at Cannabinoid receptor 1 [1] and 1830 nM on Cannabinoid receptor 2. Besides, the Stability result with Liver microsomes [3] and with Liver microsomes [4] was “Stable” throughout. Moreover, the Ratio IC50 in the series listed under Homo sapiens was determined as 37.

Take `C[C@H](NC(=O)C(C)(C)Nc1ccc(C(F)(F)F)cn1)[C@@H](Cc1ccc(Cl)cc1)c1cccc(C#N)c1`: the IC50 at Cannabinoid receptor 1 [1] was 7.5 nM; at Cannabinoid receptor 2, 322 nM; against Cytochrome P450 3A4, 2030 nM. The EC50 on Cannabinoid receptor 1 [2] turned out to be 3.2 nM. In addition, the Ratio IC50 in the series listed under Homo sapiens stood at 43.

For `C[C@H](NC(=O)C(C)(C)Nc1ccon1)[C@@H](Cc1ccc(Cl)cc1)c1cccc(C#N)c1`, the IC50 on Cannabinoid receptor 1 [1] was 47.7 nM; on Cannabinoid receptor 2, 3210 nM. Further, the Ratio IC50 in the series listed under Homo sapiens is 67.

On to `C[C@H](NC(=O)C(C)(C)Nc1cc(C(C)(C)C)on1)[C@@H](Cc1ccc(Cl)cc1)c1cccc(C#N)c1`, for which the IC50 at Cannabinoid receptor 1 [1] was found to be 8.6 nM; at Cannabinoid receptor 2 it was 254 nM. Besides, the EC50 at Cannabinoid receptor 1 [2] turned out to be 3.5 nM. In the series listed under Homo sapiens, the Ratio IC50 was found to be 30.

For the compound `C[C@H](NC(=O)C(C)(C)Nc1ncc(C(F)(F)F)cc1Cl)[C@@H](Cc1ccc(Cl)cc1)c1cccc(C#N)c1`, the IC50 was 17.9 nM at Cannabinoid receptor 1 [1] and 419 nM on Cannabinoid receptor 2. Also, the Ratio IC50 in the series filed under Homo sapiens was 23.

For the compound `C[C@H](NC(=O)C(C)(C)Nc1ccnn1C)[C@@H](Cc1ccc(Cl)cc1)c1cccc(C#N)c1`, the IC50 on Cannabinoid receptor 1 [1] worked out at 203 nM; at Cannabinoid receptor 2, 13300 nM. For the same compound, the Ratio IC50 in the series listed under Homo sapiens is 65.

Consider `C[C@H](NC(=O)C(C)(C)Nc1ncc(Cl)cc1Cl)[C@@H](Cc1ccc(Cl)cc1)c1cccc(C#N)c1`, for which the IC50 on Cannabinoid receptor 1 [1] was found to be 12.2 nM; at Cannabinoid receptor 2, 699 nM. Further, the Ratio IC50 in the series listed under Homo sapiens came to 57.
